# In ChEMBL document CHEMBL1132336, “Synthesis, evaluation, and comparative molecular field analysis of 1-phenyl-3-amino-1,2,3,4-tetrahydronaphthalenes as ligands for histamine H(1) receptors” (J Med Chem, 1999):
# Key:
# [1] = target: Histamine H1 receptor (Cavia porcellus) (UniProt P31389); test: Compound was tested for the displacement of [3H]mepyramine from Histamine H1 receptor by competition binding assay
# Outline: (§1)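 Membranes from guinea pig brain minus cerebellum (P2 fraction, pre-incubated 15 min at 25 °C, stored at –80 °C). Competition with 2 nM [3H]mepyramine in 50 mM Na+K+-phosphate pH 7.4, 1 h at 30 °C, triplicate tubes. Nonspecific binding defined with 20.0 μM triprolidine. Bound ligand collected on GF/B glass fibre filters, rinsed three times with cold buffer and counted by liquid scintillation.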
# [2] = species on record: Cavia porcellus; test: Compound was tested for the displacement of [3H]mepyramine from Histamine H1 receptor by competition binding assay.; outline: as §1
# Chain of Histamine H1 receptor (Cavia porcellus) (P31389 whole entry): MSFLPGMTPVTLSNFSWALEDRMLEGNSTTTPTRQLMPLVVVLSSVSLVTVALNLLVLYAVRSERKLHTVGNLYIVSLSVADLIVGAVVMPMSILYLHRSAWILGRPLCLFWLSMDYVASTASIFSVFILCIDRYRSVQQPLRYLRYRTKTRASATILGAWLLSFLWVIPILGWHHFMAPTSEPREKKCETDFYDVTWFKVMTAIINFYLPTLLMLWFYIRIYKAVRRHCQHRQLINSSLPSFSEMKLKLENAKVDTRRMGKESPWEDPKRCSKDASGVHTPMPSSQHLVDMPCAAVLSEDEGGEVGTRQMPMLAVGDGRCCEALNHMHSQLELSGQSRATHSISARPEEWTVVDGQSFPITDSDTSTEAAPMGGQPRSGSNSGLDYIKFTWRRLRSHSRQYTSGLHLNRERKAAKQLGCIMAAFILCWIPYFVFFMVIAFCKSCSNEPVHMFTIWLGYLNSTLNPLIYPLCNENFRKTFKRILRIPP
SMILES,K0.5 [1] [nM],K0.5 [2] [nM]
CN(C)CC/C=C1/c2ccccc2COc2ccccc21,0.16,
CN(C)C1Cc2cc(O)c(O)cc2C(c2ccccc2)C1 (stereo in doubt; 12),,69
Nc1ccc2c3c(cccc13)-c1ccccc1-2,,4000
CN(C)C1Cc2cc(O)c(O)cc2C(c2ccccc2)C1 (stereo in doubt; 13),,11.8
CC(C)(C)[C@]1(O)CCN2C[C@H]3c4ccccc4CCc4cccc(c43)[C@@H]2C1,,405
C=CCN1CC[C@@]2(C)c3cc(O)ccc3C[C@H]1[C@H]2C,,2000
CN(C)C1Cc2ccccc2C(c2ccccc2)C1 (stereo in doubt; 1b),,19.1
C[N+](C)(C)C1Cc2ccccc2C(c2ccccc2)C1 (stereo in doubt; 3),,120
CNC1Cc2ccccc2C(c2ccccc2)C1 (configuration not stated),,64
CCN(CC)C1Cc2ccccc2C(c2ccccc2)C1 (configuration not stated),,13.3
CN(C)C1Cc2ccccc2C(c2ccccc2)C1 (stereo in doubt; 1a),,1.07
CN(C)C1Cc2ccccc2C(c2ccc(Cl)cc2)C1 (configuration not stated),,4.4
Cc1ccccc1C1CC(N(C)C)Cc2ccccc21 (configuration not stated),,12.7
CN(C)C1CCc2ccccc2C1 (configuration not stated),,75
CN(C)C1Cc2ccccc2C(C)(c2ccccc2)C1 (stereo in doubt; 14),,40
CN(C)C1Cc2ccccc2C(c2ccc(F)cc2)C1 (configuration not stated),,2.3

SMILES,K0.5 [1] [nM],K0.5 [2] [nM]
C[N+](C)(C)C1Cc2ccccc2C(c2ccccc2)C1 (stereo in doubt; 25),,107
CN(C)C1Cc2ccccc2C(C)(c2ccccc2)C1 (stereo in doubt; 15),,4.4
Cc1ccc(/C(=C\CN2CCCC2)c2ccccn2)cc1,0.46,
CN(C)CC[C@@H](c1ccc(Cl)cc1)c1ccccn1,1.16,
Cc1ccc(C2CC(N(C)C)Cc3ccccc32)cc1 (configuration not stated),,5
CN1[C@@H]2CC[C@H]1C[C@@H](OC(=O)C(CO)c1ccccc1)C2 (some centres not stated),,580
CN(C)C1Cc2cc(Cl)c(O)cc2C(c2ccccc2)C1 (stereo in doubt; 2),1.47,
CN(C)c1ccc2c3c(cccc13)-c1ccccc1-2,,4000
CN(C)C1Cc2ccccc2C(c2ccccc2)C1 (stereo in doubt; 1c),,2.45
OC(CCCN1CCN(c2ncc(F)cn2)CC1)c1ccc(F)cc1 (configuration not stated),548,
CN(C)CCOC(c1ccccc1)c1ccccc1,6.1,
CN(C)C1CCc2ccccc2C(c2ccccc2)C1 (stereo in doubt; 10),,217
CN(C)CC[C@H](c1ccc(Cl)cc1)c1ccccn1,61.6,
CN(C)C1Cc2ccccc2C(c2ccccc2Cl)C1 (configuration not stated),,42.7
CN(C)C1Cc2ccccc2C(c2ccccc2)C1 (stereo in doubt; 1d),,111
CN(C)C1CCc2ccccc2C1c1ccccc1 (stereo in doubt; 8),,> 2000
